{"data": "Assay results gathered from unrelated publications", "JAK1 JH2": "Tyrosine-protein kinase JAK1, JH2 (JAK1, Homo sapiens, UniProt P23458)", "JAK1 JH1": "Tyrosine-protein kinase JAK1, JH1 (JAK1, Homo sapiens, UniProt P23458)", "JAK1": "Tyrosine-protein kinase JAK1 (JAK1, Homo sapiens, UniProt P23458)"}
{"SMILES": "O=C(O)[C@@H]1[C@@H](Cn2nnc3ccccc3c2=O)CC[C@H]1C(=O)c1ccc(OCCC2CCOCC2)cc1", "target": "JAK1 JH2", "test": "cell-free assay, competition with immobilised ligand", "setting": "1 µM", "remaining binding": "100%"}
{"SMILES": "O=C(NCCCN1CCOCC1)c1ccc(Nc2nccc(-c3cc4ccccc4s3)n2)cc1", "target": "JAK1 JH1", "test": "binding, competition with immobilised ligand", "setting": "1 µM", "remaining binding": "39%"}
{"SMILES": "CN(C)c1nccc(-c2cnc3ncccn23)n1", "target": "JAK1", "test": "binding", "setting": "1 µM", "remaining binding": "67%"}
{"SMILES": "COc1cnc(Nc2cccc(S(N)(=O)=O)c2)nc1N1CCN(c2ccccc2)CC1", "target": "JAK1 JH2", "test": "binding, competition with immobilised ligand", "setting": "1 µM", "remaining binding": "28%"}
{"SMILES": "CN1CCN(c2ccc(Nc3nccc(-c4ccccc4)n3)cc2C(F)(F)F)CC1", "target": "JAK1", "test": "binding", "setting": "10 µM", "remaining binding": "0.45%"}
{"SMILES": "C[C@H]1CCN(c2nccc(-c3cnn4ncccc34)n2)C1", "target": "JAK1", "test": "binding", "setting": "1 µM", "remaining binding": "62%"}
{"SMILES": "FC(F)(F)Oc1cccc(-c2cnc3ccc(-c4ccncc4)nn23)c1", "target": "JAK1 JH1", "test": "cell-free assay, competition with immobilised ligand", "setting": "5 µM", "remaining binding": "100%"}
{"SMILES": "F[C@@H]1CCN(c2nccc(-c3cnn4ncccc34)n2)C1", "target": "JAK1 JH1", "test": "cell-free assay, competition with immobilised ligand", "setting": "1 µM", "remaining binding": "100%"}
{"SMILES": "Cc1cnc(Nc2ccc(C(=O)N3CCC(N4CCCC4)CC3)cc2)nc1-c1cc2ccccc2s1", "target": "JAK1 JH1", "test": "binding, competition with immobilised ligand", "setting": "1 µM", "remaining binding": "0%"}
{"SMILES": "O=C(Nc1c[nH]nc1C(=O)NC1CCNCC1)c1cc(F)cc(F)c1", "target": "JAK1 JH1", "test": "binding, competition with immobilised ligand", "setting": "1 µM", "remaining binding": "88%"}
{"SMILES": "Nc1ncc2c(n1)-c1c([nH]c3ccc(C#CC4CC4)cc13)CCCC2", "target": "JAK1 JH2", "test": "binding, competition with immobilised ligand", "setting": "1 µM", "remaining binding": "97%"}
{"SMILES": "CNC(=O)[C@@H]1CC[C@@H](n2c(-c3ccc4cnccc4c3)nc3ccc(C(=O)NCc4cccc(C(N)=O)c4)cc32)C1", "target": "JAK1 JH1", "test": "binding, competition with immobilised ligand", "setting": "1 µM", "remaining binding": "88%"}
{"SMILES": "O=C(NCC1CCOCC1)c1n[nH]cc1NC(=O)c1c(F)cccc1F", "target": "JAK1 JH1", "test": "binding, competition with immobilised ligand", "setting": "1 µM", "remaining binding": "100%"}
{"SMILES": "CCN1CCN(Cc2ccc(C(=O)Nc3ccc(C)c(Oc4ccc5c(c4)CC(=O)N5)c3)cc2C(F)(F)F)CC1", "target": "JAK1 JH1", "test": "binding, competition with immobilised ligand", "setting": "1 µM", "remaining binding": "76%"}
{"SMILES": "O=C(c1ccc(Nc2ncc(Cl)c(-c3ccc(Cl)s3)n2)cc1)N1CCC(N2CCCC2)CC1", "target": "JAK1 JH1", "test": "binding, competition with immobilised ligand", "setting": "1 µM", "remaining binding": "8.6%"}
{"SMILES": "CC1=C(C#N)C(c2ccc3c(c2)c(NC(=O)c2ccccc2C)nn3C)C(C#N)=C(C)N1", "target": "JAK1 JH1", "test": "cell-free assay, competition with immobilised ligand", "setting": "1 µM", "remaining binding": "100%"}
{"SMILES": "N[C@@H]1CCN(c2nccc(-c3cnn4ncccc34)n2)C1", "target": "JAK1 JH1", "test": "cell-free assay, competition with immobilised ligand", "setting": "1 µM", "remaining binding": "100%"}
{"SMILES": "COc1ccc2c(c1)O[C@@H](c1ccc(OC)c(OC)c1)C[C@H]2NC(=O)C1(c2ccc3c(c2)OC(F)(F)O3)CC1", "target": "JAK1 JH2", "test": "cell-free assay, competition with immobilised ligand", "setting": "1 µM", "remaining binding": "90%"}
{"SMILES": "CC1CCCN1c1nccc(-c2cnn3ncccc23)n1 (stereo not drawn)", "target": "JAK1 JH1", "test": "cell-free assay, competition with immobilised ligand", "setting": "1 µM", "remaining binding": "100%"}
{"SMILES": "CCC(=N\\O)/C(C)=C/c1ccc(F)cc1", "target": "JAK1 JH2", "test": "cell-free assay, competition with immobilised ligand", "setting": "1 µM", "remaining binding": "88%"}
{"SMILES": "c1cnn2ncc(-c3ccnc(N4CCC45COC5)n3)c2c1", "target": "JAK1", "test": "binding", "setting": "1 µM", "remaining binding": "67%"}
{"SMILES": "COc1ncc2cc3ccccc3nc2c1C#N", "target": "JAK1 JH1", "test": "cell-free assay, competition with immobilised ligand", "setting": "5 µM", "remaining binding": "93%"}
{"SMILES": "CN(C)c1ncc(F)c(-c2cnn3ncccc23)n1", "target": "JAK1 JH1", "test": "cell-free assay, competition with immobilised ligand", "setting": "1 µM", "remaining binding": "100%"}
{"SMILES": "NS(=O)(=O)c1cc(NC(=O)C2(c3ccccc3Cl)CC2)ccc1Oc1cccc(Cl)c1", "target": "JAK1 JH2", "test": "cell-free assay, competition with immobilised ligand", "setting": "1 µM", "remaining binding": "76%"}
{"SMILES": "O=C(c1ccc(Nc2ncc(Cl)c(-c3cc4ccccc4s3)n2)cc1)N1CCC(N2CCCC2)CC1", "target": "JAK1 JH1", "test": "binding, competition with immobilised ligand", "setting": "1 µM", "remaining binding": "9.3%"}
{"SMILES": "CN(C)c1nccc(-c2cnn3ncccc23)n1", "target": "JAK1", "test": "binding", "setting": "1 µM", "remaining binding": "53%"}
{"SMILES": "CCS(=O)(=O)c1cc2cc(C[C@](O)(CC(C)(C)c3ccc(F)cc3C(N)=O)C(F)(F)F)[nH]c2cn1", "target": "JAK1 JH2", "test": "cell-free assay, competition with immobilised ligand", "setting": "1 µM", "remaining binding": "95%"}
{"SMILES": "c1cncc(-c2cccc(Nc3nccc(NC4CCCCC4)n3)c2)c1", "target": "JAK1 JH1", "test": "binding, competition with immobilised ligand", "setting": "10 µM", "remaining binding": "14%"}
{"SMILES": "O=C(NCCCN1CCOCC1)c1ccc(Nc2ncc(Cl)c(-c3ccc(Cl)s3)n2)cc1", "target": "JAK1 JH2", "test": "binding, competition with immobilised ligand", "setting": "1 µM", "remaining binding": "46%"}
{"SMILES": "Cc1nc(C2CCN(C(=O)c3ccc(OC(F)(F)F)cc3N)CC2)c2ncc(N3CCN(C)CC3)cc2n1", "target": "JAK1 JH1", "test": "cell-free assay, competition with immobilised ligand", "setting": "1 µM", "remaining binding": "95%"}
{"SMILES": "COc1cnc(Nc2cccc(S(N)(=O)=O)c2)nc1N1CCN(c2ccccc2)C(=O)C1", "target": "JAK1 JH1", "test": "binding, competition with immobilised ligand", "setting": "1 µM", "remaining binding": "85%"}
{"SMILES": "O=C(c1ccc(Nc2nccc(-c3cc4ccccc4s3)n2)cc1)N1CCC(N2CCCC2)CC1", "target": "JAK1 JH2", "test": "binding, competition with immobilised ligand", "setting": "1 µM", "remaining binding": "3.6%"}
{"SMILES": "CS(=O)(=O)N1CCCC(NC(=O)[C@H](CCC2CCCCC2)NC(=O)c2ccc(CNC(=O)c3cnc4ccccn34)cc2)C1 (stereo partly drawn)", "target": "JAK1 JH2", "test": "cell-free assay, competition with immobilised ligand", "setting": "0.1 µM", "remaining binding": "100%"}
